Diaph inh CS – diaphorase inhibitors and chemical oxidizers, primary screen, counter-screen for diaphorase-coupled primary assays, biochemical, uHTS, resorufin fluorescence | inhibition, % at 20 µM | 0.69% of 190,000 active | diaphorase resazurin-to-resorufin fluorescence, NADH, 16 min; bacterial (C. kluyveri) enzyme, not human;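 active = primary screen inhibition at 20 µM above a set limit, cut at about 50% in these data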;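 also: plate controls were DMSO with full reaction for no effect and wells lacking NADH for full effect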
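System: Diaphorase enzyme from Clostridium kluyveri | Amount: Enzyme working solution with 0.14 U/mL diaphorase | Benchmarks: No-NADH positive control and DMSO neutral control | Signal: Fluorescence of resorufin formed from resazurin, Ex 544/Em 590 nm | Schedule: 16-min room-temperature incubation before reading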
Lmaj promast – Leishmania major promastigote growth inhibition, primary screen | Leishmania major promastigotes, resazurin fluorescence viability | AID 1063, 2008 | 9% of 200,000 active | inhibition, % at 10 µM; in the data active = inhibition above about 50%;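 also: promastigotes grown with compound for 44 hours at 28 °C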
ROMK primary – ROMK potassium channel modulators, primary screen, cell-based, thallium flux, MLSMR library | ATP-sensitive inward rectifier potassium channel 1 (Homo sapiens), P48048 | Tet-inducible ROMK, thallium flux fluorescence; actives lie on both sides | B-score at 10 µM | 2% of 130,000 active;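 active = signal ratio slope over the read window, or its plate-corrected B-score, at least 3 SD from the plate mean, either direction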;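 also: B-score of the F/F0 ratio slope over 7 to 12 s after thallium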
WT yeast gro inh – growth inhibition of WT strain, primary screen, mitochondrial fusion inhibitor project, WT and mutant strains, chemical genetic | 2.1% of 190,000 active | mitochondrial fusion phenotypic screen | AID 1362, 2008 | inhibition, % at 10 µM; in the data active = inhibition above about 58%; tested in S. cerevisiae
Cl transport mod – KCC2 cotransporter modulators, thallium flux, primary screen, cell-based, HEK293 KCC2, FluoZin-2 fluorescence, MLSMR; 2.2% of 190,000 active; AID 1456, 2008; KCC2 cells, thallium flux FluoZin-2 fluorescence; Solute carrier family 12 member 5 (Homo sapiens), Q9H2X9; B-score of Tl+ flux slope (higher = more flux/activation; lower = inhibition) at 10 µM;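 active = thallium flux slope and its plate-corrected score both differing from the plate sample mean at a set confidence after two filtering rounds, in either direction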;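 also: slope of fluorescence scaled to starting intensity during 10 to 20 s after thallium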
Target sequence (Q9H2X9 whole entry, looked up): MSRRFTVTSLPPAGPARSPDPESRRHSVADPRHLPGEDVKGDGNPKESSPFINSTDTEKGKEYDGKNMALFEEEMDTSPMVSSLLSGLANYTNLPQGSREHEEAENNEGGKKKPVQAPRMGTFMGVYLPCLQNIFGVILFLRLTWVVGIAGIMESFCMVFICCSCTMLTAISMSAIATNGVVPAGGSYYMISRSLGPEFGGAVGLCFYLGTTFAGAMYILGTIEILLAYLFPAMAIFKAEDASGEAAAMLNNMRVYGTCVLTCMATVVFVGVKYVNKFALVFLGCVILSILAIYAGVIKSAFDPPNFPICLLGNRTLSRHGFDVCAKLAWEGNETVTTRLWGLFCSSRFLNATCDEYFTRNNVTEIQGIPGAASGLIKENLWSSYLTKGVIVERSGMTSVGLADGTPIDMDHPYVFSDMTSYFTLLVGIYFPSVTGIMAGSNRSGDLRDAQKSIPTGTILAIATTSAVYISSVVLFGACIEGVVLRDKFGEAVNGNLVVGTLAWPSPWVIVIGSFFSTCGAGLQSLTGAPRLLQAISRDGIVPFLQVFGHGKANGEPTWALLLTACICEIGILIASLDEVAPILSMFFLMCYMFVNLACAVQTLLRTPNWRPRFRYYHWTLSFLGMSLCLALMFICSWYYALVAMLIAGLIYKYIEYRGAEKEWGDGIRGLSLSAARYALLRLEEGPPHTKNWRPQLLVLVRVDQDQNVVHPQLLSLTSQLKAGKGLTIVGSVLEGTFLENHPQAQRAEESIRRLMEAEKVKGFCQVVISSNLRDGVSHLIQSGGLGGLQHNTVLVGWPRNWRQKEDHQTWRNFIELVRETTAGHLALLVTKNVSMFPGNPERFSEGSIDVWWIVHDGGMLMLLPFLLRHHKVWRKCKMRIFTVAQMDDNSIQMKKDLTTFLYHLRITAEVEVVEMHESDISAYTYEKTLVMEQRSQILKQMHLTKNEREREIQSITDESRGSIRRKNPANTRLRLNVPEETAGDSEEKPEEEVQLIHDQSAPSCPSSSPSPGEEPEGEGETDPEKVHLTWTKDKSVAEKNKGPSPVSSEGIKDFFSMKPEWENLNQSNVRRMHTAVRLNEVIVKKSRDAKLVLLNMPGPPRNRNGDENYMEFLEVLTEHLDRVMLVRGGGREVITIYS
Diaphorase act – compounds boosting diaphorase resazurin reduction – biochemical, uHTS, resorufin fluorescence, counter-screen for diaphorase-coupled primary assays, primary screen; Diaphorase/resazurin coupled assay, 16 min; active compounds read high; 1 = vehicle wells, 0 = NADH-free wells; activation factor at 20 µM; 0.005% of 190,000 active; AID 1229, 2008;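 active = diaphorase activity raised at least twofold by the compound at 20 µM; inactive = activation factor below 2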
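Test system: Clostridium kluyveri diaphorase, purified enzyme; input: enzyme 0.07 U/mL final; buffer or medium: 50 mM HEPES pH 7.4 with 4.542 mM MgCl2, 0.005% Tween 20; also added: 0.114 mM NADH and 0.1 mM resazurin, final amounts; schedule: 16 min enzyme reaction, ambient temperature; technique: fluorescence of resorufin, 544 nm excitation, 590 nm emission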
KCC2 secondary – KCC2 modulators in sodium-free buffer, confirmation, cell-based, HEK293 KCC2, thallium flux, secondary assay. normalised thallium flux (F/F0 slope) at 10 µM. FluoZin2 fluorescence; active compounds read high. 15% of 3,700 active. AID 1713, 2009. shares compounds with Cl transport mod;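 active = thallium flux slope above the same plate's solvent-only control mean plus 3 SD; inconclusive = the two replicate wells disagree; inactive = no significant difference from solvent-only control wells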
KCC2 bumet counter – thallium flux persisting under bumetanide in KCC2 cells, confirmation, counter-screen for KCC2 modulator project, cell-based, HEK293 KCC2, FluoZin2, secondary assay 3; shares compounds with Cl transport mod; HEK293-KCC2 + bumetanide/ouabain; active compounds read high; normalized thallium flux at 10 µM; 49% of 3,700 active; AID 1714, 2009;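 active = thallium entry rate above the same plate's blocked-transporter control wells by more than 3 SD; inconclusive = the two repeat wells disagree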;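 also: raw slope of fluorescence over initial fluorescence between 10 and 20 s after thallium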
KCC2 secondary2 – KCC2 modulators without ouabain present, confirmation, cell-based, HEK293 KCC2, thallium flux, FluoZin2, secondary assay 2. shares compounds with Cl transport mod. thallium flux FluoZin2 fluorescence; actives lie on both sides; F/F0 rise rate, 10–20 s post-thallium. normalized thallium flux at 10 µM. 23% of 3,700 active. AID 1715, 2009;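 active = thallium flux slope more than 3 SD above or below the plate's solvent-only control mean, mostly below; inconclusive = the two repeat wells disagreed; inactive = no significant shift from solvent-only controls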;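 also: raw slope with 0.1% DMSO as baseline and bumetanide as block control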
HEK293 Tl flux – thallium flux modulation in parental HEK cells, confirmation, counter-screen for KCC2 modulator project, cell-based, counterscreen 1; shares compounds with Cl transport mod; HEK293 parental cells, thallium flux FluoZin2, ouabain; baseline-ratio fluorescence slope, 10–20 s after thallium; thallium flux rate (normalised fluorescence) at 10 µM; 46% of 3,700 active; AID 1716, 2009;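 active = thallium flux rate significantly above the same plate's solvent-only control wells, beyond their mean plus 3 SD; inconclusive = the two replicate wells gave conflicting results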
KCC2 ouabain – KCC2 inhibitors and activators, ouabain retest, confirmation, HEK-KCC2 cells. raw Tl+ flux slope (below DMSO = inhibition, above = activation) at 10 µM. 48% of 3,700 active. HEK293-KCC2, thallium flux FluoZin2 fluorescence; bidirectional: low = inhibitor, high = activator. shares compounds with Cl transport mod;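 active = thallium flux slope beyond 3 SD from same-plate DMSO control mean in most replicates, usually higher, sometimes lower; inconclusive = repeat tests gave conflicting results; inactive = no significant difference from controls in most replicates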;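 also: slope of initial-normalized fluorescence between seconds 10 and 20 after thallium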
HEK counter2 – native HEK Tl+ uptake effects, second counter-screen – HEK cells, counterscreen 2, counter-screen for KCC2 modulator project, confirmation; 33% of 3,700 active; shares compounds with Cl transport mod; HEK293 parental, thallium flux FluoZin-2 fluorescence slope; thallium flux slope at 10 µM;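 active = thallium flux slope above the same plate's solvent-control mean plus 3 SD in both duplicate wells; inconclusive = duplicate wells that disagreed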;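 also: run without ouabain in cells lacking the KCC2 cotransporter; slope of fluorescence scaled to its starting value between 10 and 20 s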
Numbers without * were called inactive; ? = inconclusive; nt = no result given. A selection: hits, their analogues and other compounds. The true share with any hit is near 12%.

SMILES | Diaph inh CS | Lmaj promast | ROMK primary | WT yeast gro inh | Cl transport mod | Diaphorase act | KCC2 secondary | KCC2 bumet counter | KCC2 secondary2 | HEK293 Tl flux | KCC2 ouabain | HEK counter2
COc1ccc(-c2noc(=O)n2CC(=O)N2CCC(Cc3ccccc3)CC2)cc1 | 30 | 96* | -0.45 | -1 | -4.7* | 0.7 | 0.0062 | 0.0033* | 0.023* | 0.0052* | 0.013* | 0.0075*
COc1ccc(/C=C2\CCc3ccccc3C2=O)cc1CN1CCOCC1 | nt | nt | nt | nt | -5* | nt | ? | ? | 0.023* | 0.0072 | ? | 0.01
N#CCc1nn(-c2ccc(F)cc2)c(N)c1C#N | 17 | -5 | -0.12 | -5 | 0.76 | 0.8 | nt | nt | nt | nt | nt | nt
CCOC(=O)n1c(O)c(N=NC(N)=S)c2cc(C)ccc21 | nt | nt | nt | nt | 18* | nt | 0.016 | 0.038* | ? | 0.014* | 0.031* | 0.016*
C/C(=N/NC(=O)c1cc(-c2ccc(Cl)s2)[nH]n1)c1ccco1 | nt | nt | -0.03 | nt | 10* | nt | 0.0077 | 0.0096* | 0.029 | 0.013* | 0.021 | ?
O=C(COc1cccc2cccnc12)Nc1ccccc1N1CCOCC1 | 6 | 4 | -0.13 | 7 | -5.6* | 0.9 | ? | 0.0041 | 0.029 | 0.005* | 0.014 | ?
CC1(C)CC(=O)C(N=Nc2cc(Cl)c(Cl)c(Cl)c2)=C(O)C1 | 13 | -3 | 0.28 | 7 | -1.8 | 0.9 | nt | nt | nt | nt | nt | nt
C=CCCCCCCCCc1nc(SCC(=O)O)n[nH]1 | nt | nt | nt | nt | -0.028 | nt | nt | nt | nt | nt | nt | nt
O=[N+]([O-])c1ccc(NC(=S)NCCc2ccc(Cl)cc2)cc1 | 14 | 91* | nt | 83* | -5* | 0.9 | 0.017 | 0.0031 | 0.026* | ? | 0.014 | 0.0099
OC[C@@H]1CCCN1Cc1cn(-c2ccccc2)nc1-c1ccc2c(c1)OCO2 | -4 | 14 | -1.1 | -9 | nt | 1 | nt | nt | nt | nt | nt | nt
Cc1ccc(C)c(N2CCN(c3ccc(N4C(=O)COCC4=O)cc3[N+](=O)[O-])CC2)c1 | 17 | 44 | 0.4 | 4 | -0.44 | 0.8 | nt | nt | nt | nt | nt | nt
COC(=O)c1cnc(NNC(=O)c2ccc([N+](=O)[O-])cc2)nc1C(F)(F)F | nt | nt | nt | nt | 3.5* | nt | 0.0092 | 0.011* | 0.032 | ? | 0.021 | 0.011
Cn1nccc1C(=O)OCC(=O)Nc1nc(-c2ccccc2)cs1 | 24 | 28 | nt | 15 | -5.3* | 0.8 | 0.016 | 0.0049 | 0.022* | 0.0076 | 0.015 | 0.01
O=C(NC(=S)Nc1cc(C(F)(F)F)ccc1N1CCOCC1)c1ccco1 | nt | nt | nt | nt | 89* | nt | 0.022* | 0.11* | 0.039 | ? | 0.076* | 0.026*
COC(=O)c1cc(OC)c(OC)cc1NC(=S)N1CCCCC1 | 17 | 89* | nt | 8 | -3.9* | 0.8 | 0.0062 | 0.005 | 0.031 | 0.0074 | 0.02 | 0.011
CC(=O)Nc1cccc(/C(C)=N\NC(=O)c2ccc(Cn3nc([N+](=O)[O-])c(Cl)c3C)o2)c1 | 15 | 0 | 0.041 | -6 | -1.1 | 0.9 | nt | nt | nt | nt | nt | nt
Oc1ccccc1/C=N/Nc1nc2ccccc2o1 | nt | nt | 0.37 | nt | 7.2* | nt | 0.0064 | 0.012* | 0.034 | 0.012* | ? | 0.016*
COc1ccc(OC)c(NC(=O)C(Sc2ccccc2)c2ccccc2)c1 (centres undefined) | 9 | 2 | nt | 36 | nt | 0.9 | 0.016 | 0.0036 | 0.03 | 0.007 | 0.016 | 0.0094
Fc1ccc(C2=Nn3c(nnc3-c3ccco3)SC2)cc1 | nt | nt | -0.66 | nt | -1.1 | nt | nt | nt | nt | nt | nt | nt
Cc1cc(C)c2nc(SCC(=O)NNC(=O)c3ccco3)c(C)cc2c1 | 6 | -5 | -0.38 | -14 | 4.8* | 0.9 | 0.016 | 0.021* | 0.033 | 0.0098* | 0.018 | 0.013*
NC(=O)Cc1nc2scc(-c3ccccc3)c2c(=O)[nH]1 | 16 | 0 | -0.23 | 1 | 0.51 | 0.8 | nt | nt | nt | nt | nt | nt
Cn1cc(C(=O)C(=O)N2CCCc3ccccc32)c2ccccc21 | 7 | 20 | 1.5 | 1 | -4.4* | 0.9 | 0.017 | 0.0051 | 0.024* | 0.0066 | 0.013 | 0.0094
COC(=O)c1cc(OC)c(OC)cc1NC(=O)c1cc(OC)cc(OC)c1 | nt | -4 | -0.047 | 15 | 5.3* | nt | 0.0092 | 0.0052 | 0.031 | 0.0068 | 0.021 | 0.0094
CC(C)(C)C(=O)NC(=S)N1CCc2ccccc21 | 10 | -7 | nt | -24 | 22* | 0.9 | 0.024* | 0.1* | 0.052* | ? | 0.066* | 0.037*
Cc1ccc(-c2[nH]c(-c3ccc(C(=O)O)cc3)nc2-c2ccccc2)cc1 | 23 | 38 | nt | 2 | 0.015 | 0.8 | nt | nt | nt | nt | nt | nt
CCN(CC)c1ccc(NC(=S)NC(=O)c2cccs2)cc1 | 15 | 7 | 0.29 | 47 | 21* | 0.9 | 0.016* | 0.079* | 0.038 | 0.084* | 0.051* | 0.02*
